From ChEMBL document CHEMBL4145507, “Design, synthesis and biological evaluation of novel indole-benzimidazole hybrids targeting estrogen receptor alpha (ER-α)” (Eur J Med Chem, 2018) come the findings set out here.

pIC50: −log10 of the molar value. Calls of active or inactive are those of the source. The rule behind the calls is not given here.

Data set [1] relates to PBMC. The experiment in a line: Cytotoxicity against human PBMC at 100 uM after 48 hrs by MTT assay. The format is cell-based. Put shortly: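 PBMCs isolated from fresh blood of a healthy donor, held in RPMI-1640 with 10% FBS and antibiotic at 37 °C, 5% CO2. About 10^4 cells seeded per well, then MTT read-out as for the T47D assay (0.5 mg/ml MTT, 4 h, acidified DMSO, 570/620 nm).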

Data set [2] has as its target T1, Estrogen receptor (Homo sapiens, UniProt P03372).
T1 sequence (P03372 whole entry): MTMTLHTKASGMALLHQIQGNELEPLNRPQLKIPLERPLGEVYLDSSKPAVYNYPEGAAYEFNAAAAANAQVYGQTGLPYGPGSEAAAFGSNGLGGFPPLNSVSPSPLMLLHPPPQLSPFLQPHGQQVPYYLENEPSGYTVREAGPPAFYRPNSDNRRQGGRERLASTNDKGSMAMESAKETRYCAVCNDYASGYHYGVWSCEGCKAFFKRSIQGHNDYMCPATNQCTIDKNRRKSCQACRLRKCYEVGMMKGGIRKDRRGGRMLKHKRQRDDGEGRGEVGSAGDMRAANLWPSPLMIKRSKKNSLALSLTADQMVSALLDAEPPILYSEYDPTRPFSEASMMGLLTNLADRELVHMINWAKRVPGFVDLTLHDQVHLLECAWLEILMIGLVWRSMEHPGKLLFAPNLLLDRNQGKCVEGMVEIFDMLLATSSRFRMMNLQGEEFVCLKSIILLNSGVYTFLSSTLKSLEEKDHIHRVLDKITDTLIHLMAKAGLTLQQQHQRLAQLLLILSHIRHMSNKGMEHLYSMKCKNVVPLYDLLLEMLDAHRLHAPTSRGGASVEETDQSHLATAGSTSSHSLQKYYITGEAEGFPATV
The experiment in a line: Displacement of fluoromone TM from recombinant human ERalpha after 2 hrs by fluorescence polarization analysis. In short, it runs like this: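 Fluorescence polarization kit: serially DMSO-diluted compound mixed with recombinant human ERα/Fluormone ES2 complex, at least 2 h at room temperature in the dark. Controls were oestradiol for minimum polarization and free tracer. Percent inhibition normalized; IC50 from non-linear regression as the concentration displacing half of the bound ligand.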

Data set [3] has as its system T47D. The data set is described as follows: Antiproliferative activity against human T47D cells after 48 hrs by MTT assay.
Data set [4] is described as follows: Drug uptake in human T47D cell cytosol at 5 uM after 24 hrs by confocal laser scanning microscopic method. The format is ADME, subcellular.
Data set [5] can be described thus: Drug uptake in human T47D cell nucleus at 5 uM after 24 hrs by confocal laser scanning microscopic method. The format is ADME, subcellular.
Data set [6] can be described thus: Drug uptake in human T47D cell plasma membrane at 5 uM after 24 hrs by confocal laser scanning microscopic method. It counts as ADME, cell membranes.
For data set [7], the system named is T47D. The experiment in a line: Downregulation of ERalpha mRNA levels in human T47D cells at 5 uM after 48 hrs by semi-quantitative RT-PCR analysis. The format is functional, cell-based. In short, it runs like this: (§1)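 T47D cells exposed 48 h; total RNA extracted with TRIzol, checked by NanoDrop and denaturing agarose gel, then reverse transcribed. ERα transcript amplified, run on agarose gel and quantified by densitometry, normalized to GAPDH; representative of three experiments.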

The subject of data set [8] is T47D. The experiment in a line: Downregulation of ERalpha protein levels in human T47D cells at 5 uM after 48 hrs by Western blot analysis. It counts as functional. In short, it runs like this: (§2)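 T47D cells exposed 48 h, lysed in modified RIPA (50 mM Tris-HCl pH 7.4, 150 mM NaCl, 1 mM EDTA, 1% NP-40, protease inhibitors), protein by Bradford. 50 µg protein run on 10% SDS-PAGE, transferred to nitrocellulose, blocked with 5% milk, probed overnight at 4 °C with rabbit anti-ERα (HC-20), HRP secondary, ECL detection. Normalized to β-actin; three experiments.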

The test system of data set [9] is T47D. The data set is described as follows: Downregulation of ERalpha mRNA levels in human T47D cells at 15 uM after 48 hrs by semi-quantitative RT-PCR analysis. It counts as functional, cell-based. In short, it runs like this: as §1
Data set [10] has as its system T47D. The experiment in a line: Downregulation of ERalpha protein levels in human T47D cells at 15 uM after 48 hrs by Western blot analysis. The format is functional. Put shortly:
as §2

Data set [11] is described as follows: Drug uptake in human T47D cell nucleus at 15 uM after 24 hrs by confocal laser scanning microscopic method. It counts as ADME, subcellular.
Data set [12] in a line: Drug uptake in human T47D cell plasma membrane at 15 uM after 24 hrs by confocal laser scanning microscopic method. It counts as ADME, cell membranes.
Data set [13] in a line: Drug uptake in human T47D cell cytosol at 15 uM after 24 hrs by confocal laser scanning microscopic method. The format is ADME, subcellular.

As to `O=C(c1ccccc1)c1ccc2[nH]c(-c3cc4ccccc4n3Cc3ccccc3)nc2c1`, the Activity entry in data set [1] is reported as “Non-Toxic”.
The same measure, in the same setting: with `c1ccc2[nH]c(-c3nc4cccnc4[nH]3)cc2c1` the entry was “Non-Toxic”.
Regarding `O=C(c1ccccc1)c1ccc2[nH]c(-c3cc4ccccc4[nH]3)nc2c1`, the Activity result in [1] is “Non-Toxic”. The negative-log IC50 (pIC50) in [2] is 7.33.
The like results for `BrC1=CN2NC(c3cc4ccccc4n3Cc3ccccc3)=NC2N=C1` (configuration not stated) were, in that order, “Non-Toxic” and 6.27.
`Brc1cnc2[nH]c(-c3cc4ccccc4n3Cc3ccccc3)nc2c1`: the Activity entry in data set [1] was “Non-Toxic”. For the same compound, the negative logarithm of the IC50 (pIC50) in data set [2] is 6.52.
With `c1ccc2cc3[nH]c(-c4cc5ccccc5[nH]4)nc3cc2c1`, the pIC50 in data set [3] is 4.63. In addition, the Activity result in data set [1] was “Non-Toxic”.
On to `Brc1ccc2[nH]c(-c3cc4ccccc4[nH]3)nc2c1`, for which the pIC50 in [3] was 5.30; in data set [2], 7.09. Also, the Activity result is listed as “Non-Toxic” in data set [1] and 27.5% in data set [8]. The Drug uptake result was “Active” in data set [4], “Not Active” in data set [5] and “Active” in [6]. Further, the result in data set [7] was Active.
For `c1ccc(Cn2c(-c3nc4ccccc4[nH]3)cc3ccccc32)cc1`, the pIC50 in data set [3] is 4.67; in [2], 6.59. Further, the Activity result in [1] is “Non-Toxic”.
Regarding `c1ccc2[nH]c(-c3nc4ccccc4[nH]3)cc2c1`, the pIC50 in data set [3] is 5.21. In addition, the Activity entry in [1] is “Non-Toxic”.
For `c1ccc(Cn2c(-c3nc4cc5ccccc5cc4[nH]3)cc3ccccc32)cc1` the same measures were 4.87 and “Non-Toxic”.
In data set [3], `Cc1cc(C)c2nc(-c3cc4ccccc4[nH]3)[nH]c2c1` had a pIC50 of 4.61. Further, the Activity result in [1] was “Non-Toxic”.
For `BrC1=CN2NC(c3cc4ccccc4[nH]3)=NC2N=C1` (configuration not stated) the same measures were 4.61 and “Non-Toxic”.
In the case of `Brc1ccc2[nH]c(-c3cc4ccccc4n3Cc3ccccc3)nc2c1`, the negative logarithm of the IC50 (pIC50) in [3] was 4.81; in data set [2], 7.13. Moreover, the Activity result was “Non-Toxic” in data set [1] and 57.42% in data set [10]. Also, in data set [9], the result was Active. Besides, the Drug uptake entry was “Not Active” in data set [11], “Active” in [12] and “Active” in data set [13].
Consider `c1ccc(Cn2c(-c3nc4cccnc4[nH]3)cc3ccccc32)cc1`, for which the Activity entry in data set [1] is recorded as “Non-Toxic”.
In the case of `Cc1cc(C)c2nc(-c3cc4ccccc4n3Cc3ccccc3)[nH]c2c1`, the negative logarithm of the IC50 (pIC50) is 4.66 in data set [3] and 7.48 in data set [2]. Further, in data set [1], the Activity entry is recorded as “Non-Toxic”.
As for `Cc1cccc2[nH]c(-c3cc4ccccc4[nH]3)nc12`, the pIC50 was 5.05 in data set [3] and 6.72 in data set [2]. Also, the Activity entry in [1] is on record as “Non-Toxic”.
`Clc1cc2nc(-c3cc4ccccc4[nH]3)[nH]c2cc1Cl` showed a negative-log IC50 (pIC50) in data set [3] of 4.67. The Activity result in data set [1] was “Non-Toxic”.
`Cc1c(-c2ccc(O)cc2)n(Cc2ccc(OCCN3CCCCCC3)cc2)c2ccc(O)cc12`: the outcome in [9] was Active.
On to `Brc1cnc2[nH]c(-c3cc4ccccc4[nH]3)nc2c1`, for which, in data set [3], the pIC50 was 4.68. In data set [1], the Activity entry is on record as “Non-Toxic”.
Regarding `Clc1cc2nc(-c3cc4ccccc4n3Cc3ccccc3)[nH]c2cc1Cl`, the pIC50 in [3] is 4.65; in [2], 7.12. For the same compound, in data set [1], the Activity result is listed as “Non-Toxic”.
The like results for `c1ccc2[nH]c(C3=Nc4cccc5cccc(c45)N3)cc2c1` were, in that order, 4.69, 6.70 and “Non-Toxic”.
As to `Cc1cccc2[nH]c(-c3cc4ccccc4n3Cc3ccccc3)nc12`, the Activity entry in data set [1] was “Non-Toxic”. Also, in [2], the negative logarithm of the IC50 (pIC50) is 6.41.
